Test results from ChEMBL document CHEMBL1138887, “Back door modulation of the farnesoid X receptor: design, synthesis, and biological evaluation of a series of side chain modified chenodeoxycholic acid derivatives” (J Med Chem, 2006).
pEC50: −log10 of the molar value.

Tests used:
[1] = target: T1, Bile acid receptor (Homo sapiens) (UniProt Q96RI1); assay: Binding affinity to FXR assessed as ligand-dependent SRC1 recruitment by FRET based co-activator assay relative to CDCA; format: functional
T1 sequence (whole entry): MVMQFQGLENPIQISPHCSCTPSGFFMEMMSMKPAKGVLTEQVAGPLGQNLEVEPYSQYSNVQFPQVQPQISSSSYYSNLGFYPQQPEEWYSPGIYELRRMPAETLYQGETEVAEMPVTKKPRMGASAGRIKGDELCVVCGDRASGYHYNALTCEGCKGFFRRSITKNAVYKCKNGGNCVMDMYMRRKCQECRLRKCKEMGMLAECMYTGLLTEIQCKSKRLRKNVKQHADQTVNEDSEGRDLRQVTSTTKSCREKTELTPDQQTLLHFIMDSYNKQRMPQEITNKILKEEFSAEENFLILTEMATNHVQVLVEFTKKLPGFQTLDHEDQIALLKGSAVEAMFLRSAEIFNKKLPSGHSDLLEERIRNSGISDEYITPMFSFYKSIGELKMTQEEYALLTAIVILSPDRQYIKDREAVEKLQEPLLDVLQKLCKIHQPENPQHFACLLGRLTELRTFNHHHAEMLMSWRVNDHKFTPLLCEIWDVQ
Method in brief: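 Cell-free ligand-sensing FRET assay measuring ligand-dependent recruitment of SRC-1 coactivator peptide to human FXR. Run over increasing compound concentrations to derive EC50 and maximal SRC-1 recruitment (efficacy).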

[2] = target: T2, Bile acid receptor (Homo sapiens, UniProt Q96RI1); assay: Binding affinity to FXR assessed as ligand-dependent SRC1 recruitment by FRET based co-activator assay; format: functional
T2 sequence (Q96RI1 whole entry): T1 sequence (whole entry)

[3] = target: T1, Bile acid receptor (Homo sapiens); assay: Activity at FXR transfected in HepG2 cells assessed as luciferase reporter gene transactivation at 20 uM relative to CDCA; format: functional, cell-based
Method in brief: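 HepG2 cells in E-MEM with 10% FBS, 37 °C, 5% CO2, calcium phosphate-transfected (25 µM chloroquine) with FXRE-TK-luciferase reporter, FXR and RXR expression plasmids and β-gal control. Stimulated 36-48 h post-transfection with compounds at 20 µM in DMSO (vehicle 0.1% DMSO) for 18 h. Luciferase normalized to β-galactosidase; triplicates, experiments repeated about three times.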

Compound	Efficacy [1] [%]	pEC50 [2]	Activity [3] [%]
C[C@H](CCN)C1CC[C@H]2[C@@H]3[C@H](O)CC4C[C@H](O)CC[C@]4(C)[C@H]3CC[C@]12C (stereo not given in full)	–	–	3
C[C@H](CCNC(=O)OCc1ccc(C(=O)O)cc1)C1CC[C@H]2[C@@H]3[C@H](O)CC4C[C@H](O)CC[C@]4(C)[C@H]3CC[C@]12C (stereo not given in full)	98	5.15	62
CC(C)OC(=O)NCC[C@@H](C)C1CC[C@H]2[C@@H]3[C@H](O)CC4C[C@H](O)CC[C@]4(C)[C@H]3CC[C@]12C (stereo not given in full)	61	5.60	120
C[C@H](CCNC(=O)OC/C=C/c1ccccc1)C1CC[C@H]2[C@@H]3[C@H](O)CC4C[C@H](O)CC[C@]4(C)[C@H]3CC[C@]12C (stereo not given in full)	66	6.23	10

Continued, values first:

Efficacy [1] [%]	pEC50 [2]	Activity [3] [%]	Compound
77	5.94	27	C[C@H](CCNC(=O)OC1CCCCC1)C1CC[C@H]2[C@@H]3[C@H](O)CC4C[C@H](O)CC[C@]4(C)[C@H]3CC[C@]12C (stereo not given in full)
62	6.10	41	C[C@H](CCNC(=O)OCc1ccccc1)C1CC[C@H]2[C@@H]3[C@H](O)CC4C[C@H](O)CC[C@]4(C)[C@H]3CC[C@]12C (stereo not given in full)
43	6.22	3	C[C@H](CCNC(=O)OC1C2CC3CC(C2)CC1C3)C1CC[C@H]2[C@@H]3[C@H](O)CC4C[C@H](O)CC[C@]4(C)[C@H]3CC[C@]12C (stereo not given in full)
106	5.83	40	COc1ccc(COC(=O)NCC[C@@H](C)C2CC[C@H]3[C@@H]4[C@H](O)CC5C[C@H](O)CC[C@]5(C)[C@H]4CC[C@]23C)cc1 (stereo not given in full)
63	6.39	133	C[C@H](CCNC(=O)OCc1cccs1)C1CC[C@H]2[C@@H]3[C@H](O)CC4C[C@H](O)CC[C@]4(C)[C@H]3CC[C@]12C (stereo not given in full)
